Bioassay records as filed in PubChem.
NR3A LBD binder = modulates the human NR3A ligand-binding domain; 340,000 tested, 2.5% active; Tm shift relative to glycine control, % at 25 µM; NR3A LBD differential scanning fluorimetry, Tm shift; 0% = protein alone, 100% = glycine-bound protein;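 active = melting temperature shift of at least 10% of the positive control shift, at one fixed dose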
XBP1 UPR activ = activators of adaptive arm of unfolded protein response (XBP1); activation, % at 20 µM; 330,000 tested, 0.33% active; CHO-XBP1 luciferase reporter, IRE1-XBP1 UPR activation, luminescence; percent of tunicamycin response, DMSO as zero; AID 463104;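 active = versus positive control, 20 µM dose yields 30% or more activation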;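 note: 100% = tunicamycin at 10 µg/mL and 0% = DMSO only wells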
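Test system: CHO-XBP1 luciferase reporter cells | Buffer or medium: Serum-containing F12 medium, 10% FBS | Schedule: 6 h compound exposure at 37 °C, 5% CO2 | Detection: Steady-Glo luciferase glow luminescence, 10 min after reagent addition | Read-out basis: Activation, % of tunicamycin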
CHOP UPR activ = apoptotic UPR (CHOP) activation; activation, % at 10 µM; CHO-CHOP luciferase reporter, luminescence; percent of tunicamycin response over DMSO baseline; 330,000 tested, 0.34% active;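 active = at 10 µM dose, activation of 40% or more, normalized to positive control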;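 note: 100% = tunicamycin at 10 µg/mL and 0% = DMSO alone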
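measured by = luciferase luminescence | assay system = CHO-CHOP cells, stable luciferase reporter of PERK-eIF2a-CHOP signalling | amount = 500 reporter cells seeded per well | timing = 6 h compound exposure at 37 °C after overnight seeding | controls = positive tunicamycin 10 µg/mL, negative DMSO alone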
aDG glyco act = alpha-DG glycosylation activation | activation, % at 10 µM | Pro5-aDG cells, alpha-DG glycosylation AlphaScreen (IIH6); 0% Pro5, 100% B10-LARGE cell signal | AID 624168 | 360,000 tested, 0.22% active;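 active = activation of at least 8% versus controls, or a plate z-score of at least 8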;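 note: Pro5 are CHO cells carrying HIG-tagged alpha-DG that lacks glycosylation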
MPTP inh = blocks calcium-induced mitochondrial swelling | inhibition, % at 10 µM | 360,000 tested, 1.4% active | isolated mouse mitochondria, Ca2+ swelling absorbance, 30 min;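 active = inhibition of 50% or more, scaled per plate between neutral and stimulator controls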;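 note: 0% = DMSO wells given calcium and 100% = 1 mM EGTA wells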
CHOP inh = inhibitors of CHOP induction in ER stress response. CHO-K1 CHOP-promoter luciferase, tunicamycin-induced, 15-18 h. inhibition, % at 10 µM. 220,000 tested, 3.8% active;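 active = compounds that reduced the stress-induced luciferase reporter signal by more than about 70% of percent inhibition, limit read from the data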;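 note: 0% = tunicamycin plus vehicle and 100% = wells without tunicamycin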
Starred values were filed as active, the others as inactive; / = no result shown. Most compounds without a hit are left out; they make up all but 5.6% or so of the library.

SMILES	NR3A LBD binder	XBP1 UPR activ	CHOP UPR activ	aDG glyco act	MPTP inh	CHOP inh
CCOc1ccc(-c2nnn(CC(=O)NCc3ccc(F)cc3)n2)cc1OCC	-11	-4	-1	0	3	81*
O=C(Nc1cc(C(F)(F)F)ccc1Cl)C(NCc1ccccc1)c1ccccc1 (centres undefined)	18*	0	1	0	3	33
COc1ccc(C2=NN(C(=O)CSc3ncccn3)C(c3ccc(OC)cc3)C2)cc1 (centres undefined)	-1	2	-2	0	0	6
CCCc1cc(=O)oc2cc(OCC(=O)NC3CCN(Cc4ccccc4)CC3)ccc12	1	-5	2	0	-4	/
COc1ccc(COC(=O)c2ccc(S(=O)(=O)N3CCCCC3)cc2)cc1OC	3	-1	-1	0	-1	/
CC1CCCCN1S(=O)(=O)c1ccc(C(=O)Nc2ccccc2-c2nc3ccccc3s2)cc1 (centres undefined)	0	-2	-1	0	-1	-15
COc1ccc(/C=C2\SC(=NCc3ccccc3)NC2=O)cc1	17*	-2	1	0	2	40
Cc1nc(-c2ccccc2)sc1C(=O)Nc1ccc(S(N)(=O)=O)cc1	12*	4	-1	0	0	/
CC(C)(C)c1nc2ccccc2c2nnc(SCC(=O)Nc3nccs3)n12	/	17	6	0	1	78*
COc1cccc(C(=O)COc2ccc3c(C)cc(=O)oc3c2)c1	0	-5	1	0	-1	/
COc1ccc(-c2cc(=O)[nH][nH]2)cc1OC	13*	0	1	0	-1	-6
NS(=O)(=O)c1ccc(Nc2nc3ccccc3nc2NS(=O)(=O)c2cccc([N+](=O)[O-])c2)cc1	32*	0	-1	0	1	17
CCc1cc2c(COC(=O)c3cccc(S(C)(=O)=O)c3)cc(=O)oc2cc1O	-7	2	-1	0	1	/
CC1(C)Nc2ccccc2N(CCC(=O)N2CCOCC2)C1=O	13*	-2	2	0	-4	47
O=C(Nc1cccc(C(F)(F)F)c1)c1cc(-c2ccco2)on1	-5	3	1	0	1	/
CCOc1ccc(-c2cc(C(=O)NCc3cc(OC)cc(OC)c3)[nH]n2)c(C)c1	/	/	/	0	2	/
COc1cccc(C(C)NC(=O)c2ccncc2)c1 (centres undefined)	-2	1	2	0	4	/
Cc1nnc(NC(=O)c2cccc(F)c2)s1	0	4	2	0	-2	8
O=c1[nH]c(NCCO)nc2c1C1(CCCC1)Cc1ccccc1-2	-9	-2	2	0	3	31
CC1CCc2nc(NC(=O)c3ccco3)sc2C1 (centres undefined)	-1	-7	-7	0	-2	71*
Cc1ccc(C)c(N2N=C(C(=O)N(CC(C)C)c3c(N)n(Cc4ccccc4)c(=O)[nH]c3=O)CCC2=O)c1	-1	-7	0	0	-1	/
COc1ccc(Nc2nnc(SCC(=O)Nc3cc(C)on3)s2)cc1	2	/	/	0	1	85*
CCOC(=O)c1c(N)sc2c(OCC)c(Br)ccc12	/	2	2	0	7	85*
NNC(=O)c1sccc1OCc1ccc(Cl)cc1Cl	-2	-3	-1	0	2	10
COc1cc(C=Cc2nnc3c4ccccc4cnn23)cc(OC)c1OC	/	/	/	0	1	/
SMILES	NR3A LBD binder	XBP1 UPR activ	CHOP UPR activ	aDG glyco act	MPTP inh	CHOP inh
CC1Oc2cc3oc4c(O)c(O)ccc4c(=O)c3c(O)c2C1(C)C (centres undefined)	20*	2	10	0	32	/
COc1cc(/C=C2/SC(=NCc3ccccc3)N(Cc3ccccc3)C2=O)ccc1O	13*	-4	-2	0	-4	20
CC(=O)c1cc(-c2ccccc2)n(CC(=O)Nc2cc(C)cc(C)c2)c1C	3	-2	0	0	7	94*
COC(=O)c1ccc(NC(=O)CNc2ccccc2)cc1	42*	0	6	0	4	-17
CC(=O)Nc1ccc(NC(=O)c2cc(-c3cc(C)cc(C)c3O)n[nH]2)cc1	35*	0	3	1	1	/
CCC(=O)Nc1ccc(C(=O)N/N=C/c2cc(Br)c(OC)cc2OC)cc1	24*	2	2	0	0	15
CCc1cc2c(COC(=O)c3c(C)noc3C)cc(=O)oc2cc1O	-3	3	2	0	14	95*
CCCN(C)C[C@H]1OCc2cnnn2CCCC(=O)N([C@H](C)CO)C[C@@H]1C	/	/	/	0	-1	/
Cc1nc2ccccc2n1CCc1nc2c3ccccc3nc(SCC(=O)NCc3ccco3)n2n1	0	0	1	0	0	72*
CCN(CC(=O)Nc1ccc(NC(C)=O)cc1)C(=O)c1cccc(S(=O)(=O)N2CCCC2)c1	3	0	2	0	-1	/
Oc1ccc(/C=N/Nc2ncc(Br)cn2)c(O)c1	31*	1	4	2	1	54
O=C(NC(=S)NCCc1ccccn1)c1ccco1	244*	0	3	0	0	-8
CCN(CC)S(=O)(=O)c1ccc(C(=O)Nc2cc3oc4ccccc4c3cc2OC)cc1	11*	-2	-1	0	2	9
CCCCCCOc1ccc(N2C(=O)CC(SC(=NCC)NCC)C2=O)cc1 (centres undefined)	0	-1	-2	0	6	32
Cc1ccc(-c2noc(CCC(=O)Nc3cccc(C(=O)NC4CC4)c3)n2)cc1	/	/	/	0	0	/
O=C(Nc1cccc(NC(=O)c2cccc(F)c2)n1)c1cccc(F)c1	12*	-6	3	0	2	/
COc1ccc(C(=O)NC(C)c2ccc(-n3ccnc3)cc2)cc1[N+](=O)[O-] (centres undefined)	-1	1	0	0	-1	/
CCN(C(=O)CCCCC(=O)N(CC)c1ccccc1)c1ccccc1	0	1	0	0	2	/
O=C(CSc1nnc2c(n1)[nH]c1ccc(F)cc12)NCc1ccc(F)cc1	10*	0	1	0	-1	/
O=C(NCc1ccccc1)C(c1ccccc1F)n1c(=O)c(-c2ccco2)nc2ccccc21 (centres undefined)	/	/	/	0	1	/
COc1ccc(Oc2ccc(NC(=O)c3ccccc3C)cc2)cc1	17*	0	-2	0	8	17
O=C1[C@H]2[C@@H](c3ccc(C(F)(F)F)cc3)N[C@]3(CCCN(Cc4ccc(C(F)(F)F)cc4)C3=O)[C@H]2C(=O)N1Cc1ccccc1	/	/	/	0	-3	/
O=C1Nc2ccccc2C(=O)C1(Cl)Cc1ccccc1 (centres undefined)	2	-5	3	0	0	77*
O=C(N/N=C/c1ccc([N+](=O)[O-])s1)C(O)c1ccccc1 (centres undefined)	-1	0	1	11*	2	49
COc1ccc(Nc2ccc(Nc3ccc(OC)cc3)nn2)cc1	27*	2	-1	0	-2	14
Cc1ccc(N(C)S(=O)(=O)c2cccc(C(=O)NC3CC(C)(C)NC(C)(C)C3)c2)cc1	2	-1	1	0	-1	/
